Among the data in ChEMBL document CHEMBL2417369, “Synthesis and evaluation of heteroaryl substituted diazaspirocycles as scaffolds to probe the ATP-binding site of protein kinases” (Bioorg Med Chem, 2013) are inhibition values, retold here.

Assay [1] deals with Ribosomal protein S6 kinase alpha-1 (Homo sapiens, UniProt Q15418). In words: Inhibition of RSK1 (unknown origin) at 30 uM by microfluidic mobility shift assay relative to control. The procedure, abridged:
(§1)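 Single-point screen in a 24-enzyme kinase panel using a microfluidic assay. Each compound was tested at […] with ATP at roughly the Km for each enzyme. The pan-AGC inhibitor H-89 served as an internal control on every plate.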

Assay [2] deals with Mitogen-activated protein kinase 1 (Homo sapiens, UniProt P28482). In words: Inhibition of ERK2 (unknown origin) at 30 uM by microfluidic mobility shift assay relative to control. The procedure, abridged:
as §1

Assay [3] has as its target Proto-oncogene tyrosine-protein kinase Src (Homo sapiens, UniProt P12931). The experiment in a line: Inhibition of SRC (unknown origin) at 30 uM by microfluidic mobility shift assay relative to control. The gist of the method: as §1
Assay [4] deals with T1, Aurora kinase A (Homo sapiens) (UniProt O14965).
T1 sequence (whole entry): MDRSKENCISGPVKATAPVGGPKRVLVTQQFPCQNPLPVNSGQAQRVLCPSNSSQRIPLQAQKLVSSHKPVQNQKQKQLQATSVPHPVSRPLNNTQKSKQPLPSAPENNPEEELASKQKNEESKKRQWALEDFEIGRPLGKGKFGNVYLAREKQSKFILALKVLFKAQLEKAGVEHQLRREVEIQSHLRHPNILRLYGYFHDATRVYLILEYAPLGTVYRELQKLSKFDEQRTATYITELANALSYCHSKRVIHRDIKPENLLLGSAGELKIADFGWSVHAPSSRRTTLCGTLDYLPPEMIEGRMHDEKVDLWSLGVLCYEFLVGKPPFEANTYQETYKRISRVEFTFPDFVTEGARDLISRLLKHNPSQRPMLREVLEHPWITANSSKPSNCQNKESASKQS
In words: Inhibition of AURA (unknown origin) at 30 uM by microfluidic mobility shift assay relative to control. The gist of the method: as §1

For assay [5], the target named is Tyrosine-protein kinase ABL1 (Homo sapiens, UniProt P00519). In words: Inhibition of ABL (unknown origin) at 30 uM by microfluidic mobility shift assay relative to control. The gist of the method: as §1
For assay [6], the target named is Mitogen-activated protein kinase 3 (Homo sapiens, UniProt P27361). The experiment in a line: Inhibition of ERK1 (unknown origin) at 30 uM by microfluidic mobility shift assay relative to control. The gist of the method: as §1
Assay [7] deals with Tyrosine-protein kinase Lck (Homo sapiens, UniProt P06239). In words: Inhibition of LCK (unknown origin) at 30 uM by microfluidic mobility shift assay relative to control. The gist of the method: as §1
Tyrosine-protein kinase Lck, sequence (P06239 2-509 limits assumed): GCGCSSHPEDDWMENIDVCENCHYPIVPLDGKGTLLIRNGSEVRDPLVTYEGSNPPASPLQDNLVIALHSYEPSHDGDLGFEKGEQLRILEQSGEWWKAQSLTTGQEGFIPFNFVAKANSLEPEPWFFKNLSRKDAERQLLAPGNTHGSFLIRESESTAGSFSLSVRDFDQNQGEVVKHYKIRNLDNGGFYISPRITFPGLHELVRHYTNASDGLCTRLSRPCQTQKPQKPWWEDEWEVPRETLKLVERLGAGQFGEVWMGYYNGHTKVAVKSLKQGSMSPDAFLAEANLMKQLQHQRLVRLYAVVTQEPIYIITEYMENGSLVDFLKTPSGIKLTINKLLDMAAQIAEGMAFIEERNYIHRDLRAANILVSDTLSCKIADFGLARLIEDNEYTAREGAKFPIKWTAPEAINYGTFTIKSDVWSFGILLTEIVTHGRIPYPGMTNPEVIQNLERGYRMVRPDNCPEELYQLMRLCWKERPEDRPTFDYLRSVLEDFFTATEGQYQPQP

Tyrosine-protein kinase ABL1, sequence (P00519 whole entry): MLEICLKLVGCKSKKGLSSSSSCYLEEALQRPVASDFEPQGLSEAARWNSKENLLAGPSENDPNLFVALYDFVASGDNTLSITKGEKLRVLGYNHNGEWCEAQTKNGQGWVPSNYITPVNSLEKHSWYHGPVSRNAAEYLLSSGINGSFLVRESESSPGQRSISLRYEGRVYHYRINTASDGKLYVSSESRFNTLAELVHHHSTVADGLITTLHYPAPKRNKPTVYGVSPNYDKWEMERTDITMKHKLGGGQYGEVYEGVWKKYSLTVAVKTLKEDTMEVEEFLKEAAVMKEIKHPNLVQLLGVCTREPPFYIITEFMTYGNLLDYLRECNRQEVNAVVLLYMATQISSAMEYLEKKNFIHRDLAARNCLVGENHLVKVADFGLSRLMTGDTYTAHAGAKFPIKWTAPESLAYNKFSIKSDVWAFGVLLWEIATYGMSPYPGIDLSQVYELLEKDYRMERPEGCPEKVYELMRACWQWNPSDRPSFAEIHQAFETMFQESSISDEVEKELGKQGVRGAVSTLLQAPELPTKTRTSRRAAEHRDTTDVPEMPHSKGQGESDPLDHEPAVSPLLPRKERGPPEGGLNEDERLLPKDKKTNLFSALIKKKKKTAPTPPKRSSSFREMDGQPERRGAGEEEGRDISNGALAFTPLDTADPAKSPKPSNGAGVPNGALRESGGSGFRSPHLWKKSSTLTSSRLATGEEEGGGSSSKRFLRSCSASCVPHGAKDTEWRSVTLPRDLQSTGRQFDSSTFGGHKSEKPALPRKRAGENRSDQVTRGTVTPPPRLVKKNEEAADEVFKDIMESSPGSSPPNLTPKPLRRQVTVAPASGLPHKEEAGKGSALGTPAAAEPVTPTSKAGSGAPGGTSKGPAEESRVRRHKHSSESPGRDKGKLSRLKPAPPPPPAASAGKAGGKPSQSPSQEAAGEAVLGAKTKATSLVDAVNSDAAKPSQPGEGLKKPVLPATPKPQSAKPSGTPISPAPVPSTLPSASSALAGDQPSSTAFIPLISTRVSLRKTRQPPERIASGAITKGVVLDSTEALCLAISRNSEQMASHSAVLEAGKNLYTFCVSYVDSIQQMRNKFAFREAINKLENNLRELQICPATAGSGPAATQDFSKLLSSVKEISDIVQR
Ribosomal protein S6 kinase alpha-1, sequence (Q15418 whole entry): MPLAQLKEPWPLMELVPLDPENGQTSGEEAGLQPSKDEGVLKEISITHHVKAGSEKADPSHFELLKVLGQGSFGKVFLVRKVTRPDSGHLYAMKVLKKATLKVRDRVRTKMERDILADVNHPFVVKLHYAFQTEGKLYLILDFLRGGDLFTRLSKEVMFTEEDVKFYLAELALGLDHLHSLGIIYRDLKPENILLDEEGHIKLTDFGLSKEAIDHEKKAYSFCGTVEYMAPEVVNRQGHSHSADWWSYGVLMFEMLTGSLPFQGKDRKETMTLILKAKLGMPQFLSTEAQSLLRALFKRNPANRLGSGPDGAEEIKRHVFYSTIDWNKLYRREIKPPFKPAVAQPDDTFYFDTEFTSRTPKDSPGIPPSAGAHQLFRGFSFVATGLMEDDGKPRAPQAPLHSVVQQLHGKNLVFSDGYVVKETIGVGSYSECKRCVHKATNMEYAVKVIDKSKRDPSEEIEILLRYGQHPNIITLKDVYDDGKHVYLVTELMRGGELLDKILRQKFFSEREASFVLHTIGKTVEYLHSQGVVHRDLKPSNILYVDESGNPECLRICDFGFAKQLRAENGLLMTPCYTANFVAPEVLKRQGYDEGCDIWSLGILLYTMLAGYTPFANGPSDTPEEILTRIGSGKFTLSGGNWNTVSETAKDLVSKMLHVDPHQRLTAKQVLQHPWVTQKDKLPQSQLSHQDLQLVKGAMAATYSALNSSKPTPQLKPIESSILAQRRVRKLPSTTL
Mitogen-activated protein kinase 1, sequence (P28482 whole entry): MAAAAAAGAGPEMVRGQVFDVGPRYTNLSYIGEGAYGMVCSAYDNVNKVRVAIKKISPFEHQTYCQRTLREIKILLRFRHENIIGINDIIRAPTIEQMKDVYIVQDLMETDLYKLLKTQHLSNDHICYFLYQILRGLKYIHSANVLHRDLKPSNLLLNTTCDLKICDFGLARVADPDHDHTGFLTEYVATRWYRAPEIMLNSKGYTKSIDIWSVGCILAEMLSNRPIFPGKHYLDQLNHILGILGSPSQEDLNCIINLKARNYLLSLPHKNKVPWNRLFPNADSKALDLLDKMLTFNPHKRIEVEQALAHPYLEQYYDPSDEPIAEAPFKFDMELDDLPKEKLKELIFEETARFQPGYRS
Mitogen-activated protein kinase 3, sequence (P27361 whole entry): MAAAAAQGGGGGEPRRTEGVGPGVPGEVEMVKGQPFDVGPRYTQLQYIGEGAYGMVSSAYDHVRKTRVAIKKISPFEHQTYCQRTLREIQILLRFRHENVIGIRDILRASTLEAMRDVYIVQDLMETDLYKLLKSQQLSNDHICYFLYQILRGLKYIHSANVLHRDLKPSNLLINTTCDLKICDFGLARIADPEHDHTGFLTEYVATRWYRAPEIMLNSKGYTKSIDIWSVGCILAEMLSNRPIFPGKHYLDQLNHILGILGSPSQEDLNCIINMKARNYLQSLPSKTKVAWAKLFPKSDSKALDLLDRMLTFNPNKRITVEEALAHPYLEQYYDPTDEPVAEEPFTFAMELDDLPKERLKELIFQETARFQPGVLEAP
Proto-oncogene tyrosine-protein kinase Src, sequence (P12931 2-536 limits assumed): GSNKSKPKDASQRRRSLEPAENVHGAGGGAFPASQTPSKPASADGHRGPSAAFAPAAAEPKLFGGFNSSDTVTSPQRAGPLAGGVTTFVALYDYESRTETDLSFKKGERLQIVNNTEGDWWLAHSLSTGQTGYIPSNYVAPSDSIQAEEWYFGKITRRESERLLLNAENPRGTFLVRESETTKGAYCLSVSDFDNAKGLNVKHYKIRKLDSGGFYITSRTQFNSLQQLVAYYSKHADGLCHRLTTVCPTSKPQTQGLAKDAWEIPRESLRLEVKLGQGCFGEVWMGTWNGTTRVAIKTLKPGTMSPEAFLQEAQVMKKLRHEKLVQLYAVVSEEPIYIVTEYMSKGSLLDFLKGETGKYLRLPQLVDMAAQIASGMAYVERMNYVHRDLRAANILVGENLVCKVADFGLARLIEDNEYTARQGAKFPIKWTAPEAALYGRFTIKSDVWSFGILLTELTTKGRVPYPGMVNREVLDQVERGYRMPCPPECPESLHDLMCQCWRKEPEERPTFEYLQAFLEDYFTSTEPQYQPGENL

One may read the inhibition as the change of the read-out against control, counted positive when it falls. As for `OC1CCNC2(CCN(c3ncnc4[nH]cnc34)CC2)C1` (racemic), the inhibition in assay [1] was found to be 40%; in assay [2] it was 32%; in assay [3], 22%; in assay [4] it was 63%; in assay [5], 23%; in assay [6] it was 28%. Further, the inhibition in assay [7] worked out at 14%.

Consider `O=S(=O)(c1cccc2cnccc12)N1CCC2(CCCNC2)CC1`, for which the inhibition in assay [1] worked out at 29%; in assay [2], 13%; in assay [3] it was 35%; in assay [4], 24%; in assay [5], 0%; in assay [6], 0%. Further, the inhibition in assay [7] was found to be 9%.

In the case of `O=S(=O)(c1cccc2cnccc12)N1CCC2(CCNC2)CC1`, the inhibition in assay [1] stood at 33%; in assay [2], 4%; in assay [3], 10%; in assay [4], 51%; in assay [5] it was 0%; in assay [6], 14%. In addition, in assay [7], the inhibition worked out at 10%.

Regarding `COC(=O)C1CCC2(CCN(c3ncnc4[nH]cnc34)CC2)NC1` (racemic), the inhibition in assay [1] was found to be 35%; in assay [2] it was 19%; in assay [3], 26%; in assay [4] it was 64%; in assay [5], 18%; in assay [6], 14%. Besides, the inhibition in assay [7] turned out to be 16%.

In the case of `CN(C)C(=O)C1CCC2(CCN(c3ncnc4[nH]cnc34)CC2)NC1` (racemic), the inhibition amounted to 28% in assay [1]; 25% in assay [2]; 16% in assay [3]; 69% in assay [4]; 17% in assay [5]; 20% in assay [6]. In assay [7], the inhibition was 19%.

Consider `c1nc(N2CCCC23CCNCC3)c2nc[nH]c2n1`, for which the inhibition is 13% in assay [1]; 10% in assay [2]; 6% in assay [3]; 18% in assay [4]; 8% in assay [5]; 13% in assay [6]. Also, the inhibition in assay [7] was found to be 9%.

Turning to `O=S(=O)(c1cccc2cnccc12)N1CCC2(CC1)CC(O)CCN2` (racemic), the inhibition in assay [1] came to 74%; in assay [2], 9%; in assay [3], 18%; in assay [4] it was 39%; in assay [5] it was 12%; in assay [6], 20%. The inhibition in assay [7] is 26%.

For `OC1CCC2(CCN(c3ncnc4[nH]cnc34)CC2)NC1` (racemic), the inhibition in assay [1] came out at 67%; in assay [2] it was 42%; in assay [3], 38%; in assay [4] it was 80%; in assay [5], 25%; in assay [6], 46%. Besides, in assay [7], the inhibition is 21%.

Take `O=S(=O)(c1cccc2cnccc12)N1CCC2(CCC(O)CN2)CC1` (racemic): the inhibition in assay [1] was 95%; in assay [2], 8%; in assay [3] it was 29%; in assay [4], 87%; in assay [5] it was 17%; in assay [6], 17%. Also, in assay [7], the inhibition turned out to be 19%.
